Measured values as given in ChEMBL document CHEMBL4052637, “Discovery and Characterization of R/S-N-3-Cyanophenyl-N'-(6-tert-butoxycarbonylamino-3,4-dihydro-2,2-dimethyl-2H-1-benzopyran-4-yl)urea, a New Histone Deacetylase Class III Inhibitor Exerting Antiproliferative Activity against Cancer Cell Lines” (J Med Chem, 2017).
Activity calls are given as the source filed them. The calls are words filed in the database; no cut-off is given here.

Experiments:
[1] = Selectivity index, ratio of IC50 for mouse astrocytes to IC50 for human Hs683 cells
HOP-92 = test: Growth inhibition of human HOP92 cells after 48 hrs by SRB assay; format: functional; settings: HOP-92, 48 h
[2] = target: T1, NAD-dependent protein deacetylase sirtuin-1 (Homo sapiens) (UniProt Q96EB6); test: Inhibition of SIRT1 in human U373 cells assessed as increase of histone H4 acetylation at 5 uM after 8 hrs by Western blotting method relative to control; format: cell-based
T1 sequence (whole entry): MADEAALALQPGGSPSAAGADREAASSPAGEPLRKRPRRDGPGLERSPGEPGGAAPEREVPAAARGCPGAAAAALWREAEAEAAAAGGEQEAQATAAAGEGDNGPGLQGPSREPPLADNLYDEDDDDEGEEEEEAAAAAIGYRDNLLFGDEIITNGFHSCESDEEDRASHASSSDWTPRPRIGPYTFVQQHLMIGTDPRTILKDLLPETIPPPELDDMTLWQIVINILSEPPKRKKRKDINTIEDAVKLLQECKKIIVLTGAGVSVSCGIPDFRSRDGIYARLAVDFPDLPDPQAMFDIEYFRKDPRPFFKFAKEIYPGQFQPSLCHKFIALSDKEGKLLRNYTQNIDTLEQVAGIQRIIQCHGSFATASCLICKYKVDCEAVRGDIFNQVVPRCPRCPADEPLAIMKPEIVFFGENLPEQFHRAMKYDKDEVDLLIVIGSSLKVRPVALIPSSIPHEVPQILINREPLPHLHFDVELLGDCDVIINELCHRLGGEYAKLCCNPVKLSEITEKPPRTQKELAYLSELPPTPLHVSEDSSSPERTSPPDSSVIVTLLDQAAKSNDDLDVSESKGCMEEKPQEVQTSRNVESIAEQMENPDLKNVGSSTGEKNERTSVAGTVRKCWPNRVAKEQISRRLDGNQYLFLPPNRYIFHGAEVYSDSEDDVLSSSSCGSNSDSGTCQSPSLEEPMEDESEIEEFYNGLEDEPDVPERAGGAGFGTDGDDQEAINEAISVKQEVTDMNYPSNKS

Hs 683 [3] = test: Inhibition of spheroid forming capacity of human Hs683 cells assessed as decrease in surface area of tumor spheroids at 5 to 10 uM treated for 24 hrs measured after 96 hrs by bright field microscopic method; format: functional, cell-based
In short: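 Spheroids formed from 1 × 10^3 cells in 25 μL. Cells were pretreated 24 h with compound then left untreated 96 h, or untreated spheroids were cultured 96 h with compound. Surface measured from bright-field images; volume in voxels from 3D plots after image segmentation. Mean ± SD of three independent experiments.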

786-0 = test: Growth inhibition of human 786-0 cells after 48 hrs by SRB assay; format: functional; settings: 786-0, 48 h
Hs 683 [4] = test: Antitumor activity against CM-Dil fluorescent dye labeled human Hs683 cells xenografted in zebrafish embryo at 10 uM preincubated with tumor for 36 hrs followed by tumor implantation in zebra fish yolk sac measured after 72 hrs by fluorescence microscopy; format: functional, cell-based
In short: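 Cells were pretreated in vitro at 5 or 10 μM for 30 or 36 h and labeled with CM-DiI 2 h before injection. Then 100–200 cells were injected into the yolk sac of wild-type zebrafish 48 h post-fertilization, anesthetized in 0.02% tricaine. Embryos were kept 72 h at 28.5 °C in Danieau solution with 0.003% phenylthiourea, and fluorescence was quantified in eight fish per condition.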

EKVX = test: Growth inhibition of human EKVX cells after 48 hrs by SRB assay; format: functional
HL-60(TB) = test: Growth inhibition of human HL-60(TB) cells after 48 hrs by SRB assay; format: functional; settings: HL-60, 48 h
U-251 = test: Growth inhibition of human U251 cells after 48 hrs by SRB assay; format: functional; settings: U-251, 48 h
OVCAR-5 = test: Growth inhibition of human OVCAR5 cells after 48 hrs by SRB assay; format: functional; settings: OVCAR-5, 48 h
Homo sapiens = species: Homo sapiens; test: Inhibition of HDAC isolated from human K562 cells at 0.1 to 100 uM using Fluor-de-Lys as substrate after 15 mins by fluorescence assay
SK-OV-3 = test: Growth inhibition of human SKOV3 cells after 48 hrs by SRB assay; format: functional; settings: SK-OV-3, 48 h
[5] = target: T1, NAD-dependent protein deacetylase sirtuin-1 (Homo sapiens); test: Inhibition of SIRT1 in human Hs683 cells assessed as increase of histone H4 acetylation at 5 uM after 8 hrs by Western blotting method relative to control; format: cell-based
PBMC = test: Cytotoxicity against human PBMC assessed as decrease in cell viability at 1 to 100 uM after 24 to 48 hrs; format: cell-based
[6] = target: NAD-dependent protein deacetylase sirtuin-3, mitochondrial (Homo sapiens, UniProt Q9NTG7); test: Inhibition of N-terminal His-tagged recombinant human SIRT-3 expressed in Escherichia coli using Fluor-de-Lys-SIRT1 as substrate after 15 mins by fluorescence assay
NAD-dependent protein deacetylase sirtuin-3, mitochondrial, sequence (Q9NTG7 whole entry): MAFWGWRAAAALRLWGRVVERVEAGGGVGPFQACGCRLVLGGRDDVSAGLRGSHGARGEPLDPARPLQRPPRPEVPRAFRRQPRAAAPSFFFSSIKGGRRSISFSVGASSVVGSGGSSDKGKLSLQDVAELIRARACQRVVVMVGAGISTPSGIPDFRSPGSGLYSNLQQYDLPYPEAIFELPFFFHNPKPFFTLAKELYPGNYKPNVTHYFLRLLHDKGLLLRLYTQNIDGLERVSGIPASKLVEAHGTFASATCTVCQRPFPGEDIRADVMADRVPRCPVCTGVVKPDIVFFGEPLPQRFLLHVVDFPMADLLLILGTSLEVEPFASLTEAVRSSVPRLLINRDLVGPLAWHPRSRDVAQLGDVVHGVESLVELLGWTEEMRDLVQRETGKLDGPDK

[7] = target: Histone deacetylase 3 (Homo sapiens) (UniProt O15379); test: Inhibition of His-tagged recombinant human HDAC3 expressed in baculovirus infected insect cells at 0.1 to 100 uM using Fluor-de-Lys-SIRT1 as substrate after 15 mins by fluorescence assay
Histone deacetylase 3 (Homo sapiens), sequence (O15379 whole entry): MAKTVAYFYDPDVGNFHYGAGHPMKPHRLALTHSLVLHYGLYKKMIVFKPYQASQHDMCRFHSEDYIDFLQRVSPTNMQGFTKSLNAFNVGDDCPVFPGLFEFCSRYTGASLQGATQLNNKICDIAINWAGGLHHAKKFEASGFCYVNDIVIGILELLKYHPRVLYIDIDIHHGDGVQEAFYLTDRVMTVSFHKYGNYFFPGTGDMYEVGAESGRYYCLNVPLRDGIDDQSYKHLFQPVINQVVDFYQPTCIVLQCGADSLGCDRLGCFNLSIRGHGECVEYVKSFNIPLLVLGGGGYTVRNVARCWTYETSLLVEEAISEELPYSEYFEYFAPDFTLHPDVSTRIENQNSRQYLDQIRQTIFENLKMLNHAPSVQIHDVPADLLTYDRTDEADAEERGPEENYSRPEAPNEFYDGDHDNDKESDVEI

Hs 683 [8] = test: Induction of apoptosis in human Hs683 cells at 10 uM after 72 hrs by TUNEL method relative to control; format: functional
HT-29 = test: Growth inhibition of human HT-29 cells after 48 hrs by SRB assay; format: functional; settings: HT-29, 48 h
Malme-3M = test: Growth inhibition of human MALME-3M cells after 48 hrs by SRB assay; format: functional
[9] = Potency index, ratio of AGK2 IC50 to test compound IC50 for human U373 cells; format: functional, U-373MG ATCC
ACHN = test: Growth inhibition of human ACHN cells after 48 hrs by SRB assay; format: functional
NCI-H460 = test: Growth inhibition of human NCI-H460 cells after 48 hrs by SRB assay; format: functional; settings: NCI-H460, 48 h
[10] = target: Protein deacetylase HDAC6 (Homo sapiens) (UniProt Q9UBN7); test: Inhibition of His-tagged recombinant human HDAC6 expressed in baculovirus infected insect cells at 0.1 to 100 uM using Fluor-de-Lys-SIRT1 as substrate after 15 mins by fluorescence assay
Protein deacetylase HDAC6 (Homo sapiens), sequence (Q9UBN7 whole entry): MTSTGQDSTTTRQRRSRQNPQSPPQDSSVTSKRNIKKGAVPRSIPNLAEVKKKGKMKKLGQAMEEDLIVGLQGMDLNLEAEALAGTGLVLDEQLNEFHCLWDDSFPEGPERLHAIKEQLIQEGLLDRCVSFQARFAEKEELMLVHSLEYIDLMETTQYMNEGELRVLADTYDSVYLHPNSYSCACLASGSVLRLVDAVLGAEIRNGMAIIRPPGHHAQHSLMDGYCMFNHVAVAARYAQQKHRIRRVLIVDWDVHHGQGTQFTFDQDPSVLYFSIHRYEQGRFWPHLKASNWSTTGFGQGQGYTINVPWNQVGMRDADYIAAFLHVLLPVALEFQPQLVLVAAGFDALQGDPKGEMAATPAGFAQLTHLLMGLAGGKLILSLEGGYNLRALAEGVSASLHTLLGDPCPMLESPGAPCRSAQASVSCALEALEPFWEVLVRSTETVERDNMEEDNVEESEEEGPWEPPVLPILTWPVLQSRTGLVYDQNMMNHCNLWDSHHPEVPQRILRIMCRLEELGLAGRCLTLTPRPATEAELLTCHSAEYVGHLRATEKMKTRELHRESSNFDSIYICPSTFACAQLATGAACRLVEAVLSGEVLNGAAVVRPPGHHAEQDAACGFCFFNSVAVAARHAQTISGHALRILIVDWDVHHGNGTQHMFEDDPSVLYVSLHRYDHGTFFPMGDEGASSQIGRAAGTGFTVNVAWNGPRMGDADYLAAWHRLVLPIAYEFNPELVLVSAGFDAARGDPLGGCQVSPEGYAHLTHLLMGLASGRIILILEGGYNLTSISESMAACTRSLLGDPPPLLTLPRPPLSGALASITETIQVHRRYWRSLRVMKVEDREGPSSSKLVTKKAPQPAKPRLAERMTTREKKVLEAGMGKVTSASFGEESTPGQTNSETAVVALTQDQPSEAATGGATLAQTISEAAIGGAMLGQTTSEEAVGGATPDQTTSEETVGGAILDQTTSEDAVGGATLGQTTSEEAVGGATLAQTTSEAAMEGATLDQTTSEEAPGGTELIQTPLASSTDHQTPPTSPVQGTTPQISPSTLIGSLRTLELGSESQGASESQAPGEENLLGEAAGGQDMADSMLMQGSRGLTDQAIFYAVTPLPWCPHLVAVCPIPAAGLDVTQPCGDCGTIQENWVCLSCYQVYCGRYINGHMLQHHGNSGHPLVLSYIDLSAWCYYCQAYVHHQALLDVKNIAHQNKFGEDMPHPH

HCT-15 = test: Growth inhibition of human HCT15 cells after 48 hrs by SRB assay; format: functional; settings: HCT-15, 48 h
SK-MEL-2 = test: Growth inhibition of human SK-MEL-2 cells after 48 hrs by SRB assay; format: functional; settings: SK-MEL-2, 48 h

In the case of `CC(C)(C)OC(=O)Nc1ccc2c(c1)C(NC(=O)Nc1cccc(C#N)c1)CC(C)(C)O2` (stereo not given), the “Ratio IC50” value [1] is reported as >10, the GI50 (HOP-92) is reported as 0.776 µM and the fold change (FC) [2] is reported as 1.3. For the same molecule, the inhibition (Hs 683 [3]) was “Active”, the GI50 (786-0) was 7.59 µM and the Activity (Hs 683 [4]) was “Active”. It also gave a GI50 (EKVX) of 0.562 µM, a GI50 (HL-60(TB)) of 2.57 µM and a GI50 (U-251) of 1.48 µM. The GI50 (OVCAR-5) was 33.9 µM, the inhibition (Homo sapiens) was “inactive” and the GI50 (SK-OV-3) was 9.12 µM. For the same molecule, the fold change (FC) [5] was 8.3, the Activity (PBMC) was “Non-Toxic” and the IC50 [6] was > 200 µM. For the same molecule, the inhibition [7] was “inactive”, the Activity (Hs 683 [8]) was 25% and the GI50 (HT-29) was 6.92 µM. For the same molecule, the GI50 (Malme-3M) was 4.07 µM, the “Ratio IC50” value [9] was 6 - 14 and the GI50 (ACHN) was 3.8 µM. The GI50 (NCI-H460) was 3.02 µM, the inhibition [10] was “inactive” and the GI50 (HCT-15) was 2 µM. The GI50 (SK-MEL-2) was 5.37 µM.
